From ChEMBL document CHEMBL1131102, “A new series of highly potent growth hormone-releasing peptides derived from ipamorelin” (J Med Chem, 1998)
Values joined by “and” are separate entries in the source; they are usually repeats but may differ in a detail not shown here. Equal entries are not always repeated. Non-standard residues stand in square brackets, D forms with d. Residues, ends and D or L forms follow the SMILES beside them. d2Nal = N[C@H](Cc1ccc2ccccc2c1)C(=O)O; 3Amb = NCc1cccc(C(=O)O)c1; Aib = CC(C)(N)C(=O)O

Tests used:
Rattus norvegicus [1] = organism: Rattus norvegicus; assay: Tested in vitro for GH-releasing potency against rat pituitary cells.; type: functional; conditions: Pituitary gland cell
In short: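 Rat pituitaries were trypsin-dispersed into single cells and cultured 3 days, then washed and stimulated 15 min with secretagogue. Supernatant GH was measured by rat GH SPA. EC50 came from a Hill fit of release above basal; Emax as % of GHRP-6 maximum. Mean ± SEM of 1–5 experiments.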

Rattus norvegicus [2] = assay: Compound was tested in vivo for GH-releasing potency against anesthetized female rats; type: functional
In short: (§1)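 Male or female rats (250 ± 25 g) were anesthetized with pentobarbital ip (50 mg/mL, 1.2 mL/kg). After 15 min, orbital blood was taken, then compound was given as an iv tail-vein bolus (2 mL/kg) and blood sampled again at 10 min. Rat GH was assayed in heparinized plasma. At least five doses, six rats per dose. ED50 by Hill fit; Emax as % of GHRP-6.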

Rattus norvegicus [3] = assay: Tested in vivo for GH-releasing potency against anesthetized female rats; type: functional; in short: as §1
Canis familiaris [4] = assay: Basal GH release was measured after 0.5 mg/kg iv administration into Beagle dogs; type: functional, Canis lupus familiaris
In short: (§2)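 Fasted (overnight) Beagle dogs were given compound in citrate/phosphate buffer, pH 5.0, either as a 0.5 mg/kg iv bolus in a hind-leg vein or by po gavage (2.7 or 1.8 mg/kg). Iv and po dosing were separated by a 1-week washout. EDTA blood was drawn from a front-leg vein at intervals up to 6 h. Plasma GH was measured by porcine GH ELISA.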

Rattus norvegicus [5] = assay: (§3) Tested in vivo for GH-releasing potency against anesthetized male rats; type: functional; in short: as §1
Sus scrofa [6] = organism: Sus scrofa; assay: (§4) Compound was tested for GH-releasing potency against female Danish slaughter swine.; type: functional
In short: (§5)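 Swine with jugular catheters received single iv injections in increasing doses (range 0.03–500 nmol/kg), five doses per experiment at 24-h intervals. Vehicle was phosphate/citrate buffer diluted in saline with 0.5% porcine serum albumin. Blood was sampled from 1 h before to 3 h after dosing; pGH by ELISA. Basal-adjusted Cmax was fitted (Hill or Michaelis–Menten) for ED50; six swine.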

Canis familiaris [7] = assay: Basal GH release was measured after 2.7 mg/kg po administration into Beagle dogs; type: functional, Canis lupus familiaris; in short: as §2
Rattus norvegicus [8] = assay: as §3; type: functional; design: unit not given here; in short: as §1
[9] = Oral bioavailability in dog (Beagle); type: ADME, organism-based, Canis lupus familiaris; conditions: in vivo
In short: (§6)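 Fasted (overnight) male and female Beagle dogs; dosed po by gavage (2.7 or 1.8 mg/kg) and iv as a hind-leg-vein bolus (0.5 mg/kg), with a 1-week washout between routes. Vehicle was citrate/phosphate buffer, pH 5.0. EDTA blood was drawn from a front-leg vein up to 6 h. Plasma compound was measured by HPLC-UV after solid-phase extraction. AUC(0–6 h); f = AUCpo·doseiv/(AUCiv·dosepo).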

Canis familiaris [10] = assay: Basal GH release was measured after 1.8 mg/kg po administration into Beagle dogs; type: functional, Canis lupus familiaris; in short: as §2
Sus scrofa [11] = organism: Sus scrofa; assay: as §4; type: functional, organism-based; in short: as §5
Canis familiaris [12] = assay: Area under curve was measured after po administration into Beagle dog; type: ADME, organism-based, Canis lupus familiaris; conditions: in vivo; in short: as §6
Canis familiaris [13] = assay: Area under curve was measured after iv administration into Beagle dog; type: ADME, organism-based, Canis lupus familiaris; conditions: in vivo; in short: as §6
[14] = Rattus norvegicus, read-out: Emax

Compound	EC50 (Rattus norvegicus [1])	Emax (Rattus norvegicus [1])	ED50 (Rattus norvegicus [8])	other results
CN(C(=O)[C@@H](Cc1ccc2ccccc2c1)NC(=O)c1cccc(CN)c1)[C@H](Cc1ccccc1)C(N)=O	170 nM	85%		ED50 (Rattus norvegicus [2]): > 1000 nmol/kg
CN(C(=O)[C@@H](Cc1ccc2ccccc2c1)N(C)C(=O)c1cccc(CN)c1)[C@@H](CO)Cc1ccccc1	265 nM	75%		ED50 (Rattus norvegicus [2]): > 1000 nmol/kg
NCCCC[C@H](NC(=O)[C@@H](Cc1ccccc1)NC(=O)[C@@H](Cc1ccc2ccccc2c1)NC(=O)c1ccccc1CN)C(N)=O	85 nM	60%		
CN(C(=O)c1cccc(CN)c1)[C@H](Cc1ccc2ccccc2c1)C(=O)N(C)[C@H](Cc1ccccc1)C(N)=O	115 nM	85%		
CNC(=O)[C@@H](Cc1ccccc1)N(C)C(=O)[C@@H](Cc1ccc2ccccc2c1)N(C)C(=O)c1cccc(CN)c1	40 nM	110%		
NCCCC[C@H](NC(=O)[C@@H](Cc1ccccc1)NC(=O)[C@@H](Cc1ccc2ccccc2c1)NC(=O)c1cccc(CN)c1)C(N)=O (H-[3Amb][d2Nal][dF]K-NH2)		85%	>4800	
NCCCC[C@H](NC(=O)[C@@H](Cc1ccccc1)NC(=O)[C@@H](Cc1ccc2ccccc2c1)NC(=O)c1ccc(CN)cc1)C(N)=O	110 nM	50%		

Continued, in another order:

EC50 (Rattus norvegicus [1])	Compound	Emax (Rattus norvegicus [1])	ED50 (Rattus norvegicus [8])	other results
5 nM	CN(C(=O)c1cccc(CN)c1)[C@H](Cc1ccc2ccccc2c1)C(=O)N(C)[C@H](Cc1ccccc1)C(=O)N[C@@H](CCCCN)C(N)=O	80%		ED50 (Rattus norvegicus [2]): 146 nmol/kg; Emax (Rattus norvegicus [3]; [14]): 100%
1.3 nM	CC(C)(N)C(=O)N[C@@H](Cc1c[nH]cn1)C(=O)N[C@H](Cc1ccc2ccccc2c1)C(=O)N[C@H](Cc1ccccc1)C(=O)N[C@@H](CCCCN)C(N)=O [IPAMORELIN] (H-[Aib]H[d2Nal][dF]K-NH2)	85%	85	Basal GH (Canis familiaris [4]): 1.6 ng/mL; Emax (Rattus norvegicus [5]): 120%; ED50 (Sus scrofa [6]): 0.0023 µmol/kg; Emax (Sus scrofa [6]): 88%; Basal GH (Canis familiaris [7]): 5.4 ng/mL; bioavailability [9]: 4%
0.5 nM	CN(C(=O)[C@@H](Cc1ccc2ccccc2c1)NC(=O)c1cccc(CN)c1)[C@H](Cc1ccccc1)C(=O)N[C@@H](CCCCN)C(N)=O	80%	80	Basal GH (Canis familiaris [10]): 1.2 ng/mL; Basal GH (Canis familiaris [4]): 1.2 ng/mL; Emax (Rattus norvegicus [5]): 90%; ED50 (Sus scrofa [11]): 2 nM/kg; AUC (Canis familiaris [12]): 48 ng·h/mL; AUC (Canis familiaris [13]): 137 ng·h/mL; Emax (Sus scrofa [6]): 70%; bioavailability [9]: 10%
2 nM	CN(C(=O)[C@@H](Cc1ccc2ccccc2c1)NC(=O)[C@H](Cc1c[nH]cn1)NC(=O)C(C)(C)N)[C@H](Cc1ccccc1)C(=O)N[C@@H](CCCCN)C(N)=O	100%	1.8	Emax (Rattus norvegicus [5]): 90%
1.8 nM	C[C@H](NC(=O)[C@@H](Cc1ccc2ccccc2c1)NC(=O)[C@@H](C)N)C(=O)N[C@@H](Cc1c[nH]c2ccccc12)C(=O)N[C@H](Cc1ccccc1)C(=O)N[C@@H](CCCCN)C(N)=O [PRALMORELIN] (H-[dA][d2Nal]AW[dF]K-NH2)	85%		ED50 (Sus scrofa [6]): 0.0006 µmol/kg; Emax (Sus scrofa [6]): 75%; Emax (Rattus norvegicus [3]): 90%; Emax (Rattus norvegicus [3]; [14]): 100%
2.2 nM	C[C@H](NC(=O)[C@@H](Cc1c[nH]c2ccccc12)NC(=O)[C@@H](N)Cc1c[nH]cn1)C(=O)N[C@@H](Cc1c[nH]c2ccccc12)C(=O)N[C@H](Cc1ccccc1)C(=O)N[C@@H](CCCCN)C(N)=O (H-H[dW]AW[dF]K-NH2)	100%		ED50 (Sus scrofa [6]): 0.0039 µmol/kg; Emax (Sus scrofa [6]): 100%; Emax (Rattus norvegicus [3]): 60% and 100%
1.5 nM	CN(C(=O)[C@H](Cc1c[nH]cn1)NC(=O)C(C)(C)N)[C@H](Cc1ccc2ccccc2c1)C(=O)N(C)[C@H](Cc1ccccc1)C(=O)N[C@@H](CCCCN)C(N)=O	85%		ED50 (Rattus norvegicus [2]): 14 nmol/kg
3.8 nM	CNC(=O)[C@@H](Cc1ccccc1)N(C)C(=O)[C@@H](Cc1ccc2ccccc2c1)N(C)C(=O)[C@H](Cc1c[nH]cn1)NC(=O)C(C)(C)N	110%		
10 nM	CNCc1cccc(C(=O)N[C@H](Cc2ccc3ccccc3c2)C(=O)N[C@H](Cc2ccccc2)C(=O)N[C@@H](CCCCN)C(N)=O)c1	85%	65	Emax (Rattus norvegicus [5]): 30%
